NF-kB expr up: NF-kB expression increase, human neuronal cells | NF-kB reporter expression; active compounds read high | fold change at 12.5 µM | hit rate 1.6% among 190,000; in the data active = fold change above about 3.3
FLuc inhib CS: Photinus pyralis luciferase inhibition counter-screen; P08659; ATPLite firefly luciferase biochemical luminescence, 10 min; inhibition, % at 10 µM; hit rate 1.5% among 200,000;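 active = inhibition above about 50% when tested at 10 µM, limit read from the data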
Target sequence (P08659 whole entry, looked up): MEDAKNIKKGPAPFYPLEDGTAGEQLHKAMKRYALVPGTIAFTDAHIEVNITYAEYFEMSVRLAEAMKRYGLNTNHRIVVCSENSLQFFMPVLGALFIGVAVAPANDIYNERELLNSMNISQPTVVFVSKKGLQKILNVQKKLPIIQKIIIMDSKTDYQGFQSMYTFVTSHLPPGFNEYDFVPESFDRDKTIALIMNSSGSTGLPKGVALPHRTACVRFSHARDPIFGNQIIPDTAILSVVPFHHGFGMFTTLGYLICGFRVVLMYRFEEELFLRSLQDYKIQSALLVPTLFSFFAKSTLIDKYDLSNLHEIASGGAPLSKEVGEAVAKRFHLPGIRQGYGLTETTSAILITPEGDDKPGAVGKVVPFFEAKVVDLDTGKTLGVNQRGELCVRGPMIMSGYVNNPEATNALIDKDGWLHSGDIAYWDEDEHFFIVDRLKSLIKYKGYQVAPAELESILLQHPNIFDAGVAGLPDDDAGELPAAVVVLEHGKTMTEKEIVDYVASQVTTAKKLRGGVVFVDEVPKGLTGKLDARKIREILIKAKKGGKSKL
PPC-1+TRAIL kill: kills PPC-1 cancer cells in the presence of TRAIL. PPC-1 cells + TRAIL, ATPLite viability luminescence. cell killing (% activity), % at 4 µM or 5 µM. hit rate 0.41% among 220,000. AID 1443;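 active = cell killing above 50% in the first pass at 4 µM, then a duplicate retest at 5 µM averaging 50% or more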;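 also: plate controls were cells with TRAIL plus DMSO for no effect and medium-only wells lacking cells for full effect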
APP 5'UTR act: APP 5'UTR luciferase reporter activation. SH-SY5Y APP 5'UTR luciferase reporter, luminescence; zero percent = DMSO vehicle wells. activation, % at 2 µM. AID 1276. hit rate 1% among 190,000;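 active = activation above a set limit, based on mean plus 3 SD of controls, cut at about 140% in these data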
FLuc stim CS: affects firefly luciferase, flagging false hits in luciferase stimulation screens; P08659; ATPlite luciferase biochemical, luminescence, 10 min; 0 = ATP-free wells, 1 = DMSO control; activation factor at 10 µM; 200,000 tested, under 10 active;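 active = luciferase activation factor, scaled between plate controls, of at least 2 with compound at 10 µM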
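Material: luciferase plus luciferin reagent, cell-free. Medium: PBS buffer for ATP. Also added: ATP substrate, dispensed from a 10.24 µM working solution in PBS. Doses: test compounds dosed from 2 mM stocks in 100% DMSO. Incubation: 10 min post-reagent at room temperature. Technique: light output (luminescence). Read-out basis: luminescence gain marking luciferase activators.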
TRAIL sens C8: caspase-8 TRAIL sensitization. NB7+C8 cells + TRAIL, ATPlite viability luminescence. hit rate 1% among 360,000. inhibition (viability loss, TRAIL sensitization), % at 10 µM. AID 624354;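 active = compounds causing at least 50% loss of cell viability in the single-dose screen, relative to plate controls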
The depositor's hits bear a star; . = no result given. The list is not random: actives were taken first. Their share in the collection is about 2.2%.

SMILES	NF-kB expr up	FLuc inhib CS	PPC-1+TRAIL kill	APP 5'UTR act	FLuc stim CS	TRAIL sens C8
COc1ccc(CNC(=O)c2ccc(SC)cc2OC)cc1	0.99	-4.4	-31.0	-15.5	1	8.1
Cc1ccc(S(=O)(=O)N2[C@H](CC(=O)Oc3ccccc3)OC[C@@H]2C(C)C)cc1	.	.	.	.	.	-3.7
COc1ccc([C@H]2C[C@H](O)[C@@H](n3cc(COC(=O)c4ccccc4)nn3)CN2CC2CCCCC2)cc1	.	.	.	.	.	7.7
COc1c(C)cc(C(O)c2ncc(-c3ccc(C(F)(F)F)cc3)[nH]2)cc1C (stereo not given)	.	.	.	.	.	-3.1
CNC(=S)N1N=C(c2ccc(C)cc2)CC1c1ccc(Cl)cc1 (stereo not given)	4.45*	-5.2	21.8	-0.4	1.1	-1.9
COc1cc(/C=N/Nc2ccccc2[N+](=O)[O-])ccc1OC(=O)c1ccccc1F	1.66	-3.0	7.7	192.7*	1	7.9
COc1cc(NC(=O)COc2ccc([N+](=O)[O-])cc2)ccc1NC(=O)c1ccco1	.	.	.	.	.	0.0
Cc1ccc(/C(N)=N/OC(=O)Oc2ccccc2)cc1	0.91	-2.7	13.0	1.7	1	-5.3
CCCc1ccc(NC(=O)C2CCN(c3cnccn3)CC2)cc1	.	.	.	.	.	2.3
Nc1ccc(-c2nc3cc(N)ccc3o2)cc1	.	.	.	.	.	47.8
Cc1ccc(-c2cc(C(=O)N/N=C/c3cccnc3)c3ccccc3n2)cc1C	.	.	.	.	.	61.3*
O=C(NCCSc1ccccc1)c1ccc(Br)cc1	10.1*	31.6	6.8	179.5*	0.7	8.8
COc1cccc(NC(=O)COC(=O)c2ccc3c(c2)OCCO3)c1	.	.	.	.	.	-0.2
N#Cc1ccc(C2CC(OCCF)=CC(=O)O2)cc1 (stereo not given)	.	.	.	.	.	5.2
Cc1cccc(C)c1N1C(=O)c2ccccc2NC(=O)C1C(=O)NCC(C)C (stereo not given)	.	.	.	.	.	4.1
O=C(Nc1ccc(Cl)cc1)/C(=C/c1cccc(O)c1)c1nc2ccccc2s1	0.99	-1.2	36.9	-30.4	1	88.0*
CCN(CC)c1ccc(C(=O)OCc2cc(=O)oc3cc(O)ccc23)cc1	1.65	-3.3	-24.3	-3.3	1	50.2*
CCn1c(C)nc2cc(C(=O)NN=Cc3ccccc3OC(F)F)ccc21	.	.	.	.	.	4.4
CCc1ccc(CSc2nccn2-c2ccccc2)cc1	1.36	-6.5	15.4	-0.9	1.1	-7.3
C=CCNc1nc(NCc2ccc(N(C)C)cc2)c2sc(-c3ccccc3)cc2n1	.	.	.	.	.	21.1
COc1ccc2c(c1)CC/C2=N\OC(=O)c1ccccc1OC	1.74	71.5*	21.6	24.9	0.3	2.4
CCOC(=O)Nc1nc(-c2ccccc2)c(C(=O)c2ccccc2)s1	3.59*	-2.2	8.9	-94.4	1	15.4
Cc1cc(C(=O)N/N=C2\CC(=O)c3ccccc32)c(C)n1-c1ccccc1	1.09	60.1*	18.0	108.1	0.4	53.6*
CCNC(=S)NNC(=O)c1cc(-c2cccc(OC)c2)nc2ccccc12	1.01	83.2*	50.8*	-18.5	0.2	21.2
O=C(Nc1ccc(F)cc1)c1nc(S(=O)(=O)Cc2ccccc2)ncc1Cl	.	.	.	.	.	92.3*
SMILES	NF-kB expr up	FLuc inhib CS	PPC-1+TRAIL kill	APP 5'UTR act	FLuc stim CS	TRAIL sens C8
O=S1(=O)C=C(Sc2nnc(-c3ccccc3)o2)c2ccccc21	0.14	1.9	21.3	-95.8	1	73.1*
CCCCC(=O)N(C)c1c(C)nc2ccc(C(=O)NCCN(C)C)cn12	.	.	.	.	.	-3.0
O=C(NCc1cccnc1)c1cc(C2CCCN(S(=O)(=O)c3cccs3)C2)on1 (stereo not given)	.	.	.	.	.	6.4
O=C(Nc1ccc2nc(-c3ccccn3)[nH]c2c1)C1CCCCC1	1.22	62.7*	38.2	33.5	0.4	53.2*
COc1ccc(OCCN2CCC(C(=O)NC(c3ccc(Cl)cc3)c3ncccc3C)CC2)cc1 (stereo not given)	.	.	.	.	.	-5.7
CN1OC[C@@H]2CN(S(=O)(=O)c3cc(Cl)cc(Cl)c3)[C@H](c3ccc(-c4ccc(C#N)cc4)cc3)C[C@@H]21	.	.	.	.	.	2.4
CCCCCCCCN1C(=O)[C@H](CC(=O)NCC2CCCCC2)C[C@@]2(C(=O)OCC)CCC=C12	.	.	.	.	.	8.9
CSc1ccc(CN2CCC2(C)C(=O)Nc2cccc(NS(C)(=O)=O)c2)cc1 (stereo not given)	.	.	.	.	.	7.9
S=c1nc[nH]c2c1ncn2C1CCCO1 (stereo not given)	.	.	31.0	.	.	73.1*
O=C(NC(=S)Nc1ccc2c(c1)C(=O)c1ccccc1C2=O)c1ccc(F)cc1	3.31*	8.2	31.4	89.3	0.9	.
Cn1c(=S)[nH]c2sc3c(c2c1=O)CCC(C(C)(C)C)C3 (stereo not given)	.	.	.	.	.	52.6*
Cc1ccc(/C=C/C(=O)Nn2cnnc2)cc1	0.96	41.2	1.4	15.9	0.6	5.8
O=C(Nc1nc2c(F)cc(F)cc2s1)c1ccccn1	4.18*	66.3*	35.1	17.9	0.3	70.8*
Cn1c(=NC(=O)c2cccc([N+](=O)[O-])c2)sc2ccccc21	4.25*	7.8	-1.0	103.8	0.9	56.6*
COc1ccccc1-c1noc(-c2ccncc2)n1	1.43	16.0	14.9	19.9	0.8	1.1
CN(C)C1CN(Cc2cn(Cc3cccc(C(F)(F)F)c3)nn2)S(=O)(=O)C1 (stereo not given)	.	.	.	.	.	0.9
Cc1cc(/C=N/NC(=O)COc2cccc3cccnc23)c(C)n1-c1ccc(O)cc1	1.04	57.2*	14.1	-10.9	0.4	-11.3
Cc1ccc(NC(=O)c2nc(S(=O)(=O)Cc3ccccc3)ncc2Cl)cc1	.	.	.	.	.	65.0*
c1ccc(COc2ccc(OCCOCCn3cncn3)cc2)cc1	3.62*	40.6	-0.1	154.1*	0.6	18.1
Oc1c(C2=NCCNC(C(F)(F)F)=C2)ccc2ccccc12	6.01*	19.8	25.6	132.7	0.8	9.0
CCCCCOc1ccc(CN2CCOCC2)cc1Cl	1.95	21.6	14.1	144.0*	0.8	18.2
COc1ccccc1/C=C/c1nc2ccccc2c(=O)o1	.	.	.	.	.	6.6
O=Cc1[nH]c2ccccc2c1N(C(=O)CCl)c1ccc([N+](=O)[O-])cc1	.	.	3.7	.	.	-26.5
C(=C\c1ccccc1)/C=N/Nc1nc2ccccc2s1	2.96	20.3	19.1	179.0*	0.8	10.8
c1ccc(CSc2ccc(-c3ccco3)nn2)cc1	3.94*	82.6*	25.5	110.2	0.2	59.1*
CCCCCCCCN1C(=O)[C@H](CC(=O)NCCCOCCCC)C[C@@]2(C(=O)OC)CC(C)(C)CC=C12	.	.	.	.	.	11.2
O=C(N/N=C/c1ccccc1F)c1cc2c(ccc3ccccc32)o1	.	.	.	.	.	2.8

Assay outcomes (PubChem BioAssay)
